Values after ≈ are worked out from the molar mass of the structure shown.

What all share (type): functional
The test system of assay [1] is Candida albicans. Put plainly: Antifungal activity against Candida albicans ATCC SC5314 assessed as fungal growth inhibition. Summed up: (§1)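 Broth microdilution per NCCLS M27-A3, with fluconazole as positive control. Assay medium was RPMI 1640 buffered with MOPS. Inocula were diluted to 1–5 × 10^3 CFU mL−1 and seeded in 96-well plates. Compounds were dissolved in DMSO and serially diluted in the growth medium. MIC was the read-out.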

Assay [2] concerns Candida albicans. Put plainly: Antifungal activity against Candida albicans CPCC400616 assessed as fungal growth inhibition. Summed up:
as §1

Assay [3] has as its system Candida tropicalis. The assay is described as follows: Antifungal activity against Candida tropicalis CGMCC 2.3739 assessed as fungal growth inhibition. Summed up:
as §1

In assay [4] the test system is Cryptococcus neoformans. Put plainly: Antifungal activity against Cryptococcus neoformans CGMCC 2.3161 assessed as fungal growth inhibition. Summed up: as §1
Assay [5] has as its system Candida parapsilosis. The assay is described as follows: Antifungal activity against Candida parapsilosis GIM 2.190 assessed as fungal growth inhibition. The following applies: Lodderomyces parapsilosis. The method, boiled down:
as §1

Assay [6] has as its system Nakaseomyces glabratus. Put plainly: Antifungal activity against clinical isolate Candida glabrata assessed as fungal growth inhibition. The method, boiled down:
as §1

Assay [7] has as its system Pichia kudriavzevii. Put plainly: Antifungal activity against Pichia kudriavzevii GIM 2.1 assessed as fungal growth inhibition. Summed up:
as §1

The MIC is the lowest concentration found to suppress growth. On to `OC(Cn1cncn1)(Cn1cncn1)c1ccc(F)cc1F` [FLUCONAZOLE], for which the MIC in assay [1] was found to be 0.5 µg/mL (≈ 1.63 µM); in assay [2], 1 µg/mL (≈ 3.27 µM); in assay [3], 0.5 µg/mL (≈ 1.63 µM); in assay [4], 4 µg/mL (≈ 13.1 µM); in assay [5], 2 µg/mL (≈ 6.53 µM); in assay [6] it was 4 µg/mL (≈ 13.1 µM). For the same compound, the MIC in assay [7] worked out at 8 µg/mL (≈ 26.1 µM).

Consider `O=C(NC(Cn1ccnc1)C(=O)c1ccccc1)c1cnc(-c2ccc(OC(F)(F)F)cc2)nc1` (racemic), for which the MIC in assay [1], in assay [2], in assay [3], in assay [4], in assay [5] and in assay [6] was above 64 µg/mL in each case. The MIC in assay [7] was above 64 µg/mL.

`O=C(NC(Cn1ccnc1)C(=O)c1ccccc1)c1cnc(-c2ccccc2F)nc1` (racemic): the MIC in assay [1], in assay [2], in assay [3], in assay [4], in assay [5] and in assay [6] was above 64 µg/mL in each case. Moreover, the MIC in assay [7] is above 64 µg/mL.

Regarding `O=C(NC(Cn1ccnc1)C(=O)c1ccccc1)c1csc(-c2ccccc2)n1` (racemic), the MIC in assay [1], in assay [2], in assay [3], in assay [4], in assay [5] and in assay [6] was above 64 µg/mL each time. Also, the MIC in assay [7] is above 64 µg/mL.

Consider `O=C(NC(Cn1ccnc1)C(=O)c1ccccc1)c1ccc(-c2ccccc2)cn1` (racemic), for which the MIC in assay [1], in assay [2], in assay [3], in assay [4], in assay [5] and in assay [6] was above 64 µg/mL throughout. In addition, the minimum inhibitory concentration (MIC) in assay [7] was above 64 µg/mL.

For the compound `O=C(NC(Cn1ccnc1)C(=O)c1ccccc1)c1cnc(-c2ccc(F)cc2)nc1` (racemic), the MIC in assay [1] is 16 µg/mL (≈ 38.5 µM); in assay [2], 32 µg/mL (≈ 77 µM); in assay [3], above 64 µg/mL; in assay [4], above 64 µg/mL; in assay [5] it was 64 µg/mL (≈ 154 µM); in assay [6] it was above 64 µg/mL. Also, the MIC in assay [7] is above 64 µg/mL.

As to `O=C(NC(Cn1ccnc1)C(=O)c1ccccc1)c1ccc(-c2ccncc2)cc1` (racemic), the MIC in assay [1] is 8 µg/mL (≈ 20.2 µM); in assay [2], 16 µg/mL (≈ 40.4 µM); in assay [3] it was 8 µg/mL (≈ 20.2 µM); in assay [4], above 64 µg/mL; in assay [5], above 64 µg/mL; in assay [6], above 64 µg/mL. The MIC in assay [7] was 16 µg/mL (≈ 40.4 µM).

Take `O=C(NC(Cn1ccnc1)C(=O)c1ccccc1)c1cnc(-c2ccc(Cl)cc2)nc1` (racemic): the MIC in assay [1] is 8 µg/mL (≈ 18.5 µM); in assay [2], 16 µg/mL (≈ 37 µM); in assay [3], 4 µg/mL (≈ 9.26 µM); in assay [4] it was above 64 µg/mL; in assay [5], above 64 µg/mL; in assay [6], above 64 µg/mL. The MIC in assay [7] was above 64 µg/mL.

Consider `O=C(NC(Cn1ccnc1)C(=O)c1ccccc1)c1ccc(-c2ncccn2)cc1` (racemic), for which the MIC in assay [1], in assay [2], in assay [3], in assay [4], in assay [5] and in assay [6] was above 64 µg/mL throughout. For the same compound, the MIC in assay [7] is above 64 µg/mL.

`CC(C)c1ccc(-c2ncc(C(=O)NC(Cn3ccnc3)C(=O)c3ccccc3)cn2)cc1` (racemic): the minimal inhibitory concentration (MIC) in assay [1], in assay [2], in assay [3], in assay [4], in assay [5] and in assay [6] was above 64 µg/mL each time. In assay [7], the MIC was above 64 µg/mL.

Take `CC(C)c1cccc(-c2ncc(C(=O)NC(Cn3ccnc3)C(=O)c3ccccc3)cn2)c1` (racemic): the MIC in assay [1], in assay [2], in assay [3], in assay [4], in assay [5] and in assay [6] was above 64 µg/mL each time. Besides, the minimal inhibitory concentration (MIC) in assay [7] is above 64 µg/mL.

In the case of `CC(C)(C)c1ccc(-c2ncc(C(=O)NC(Cn3ccnc3)C(=O)c3ccccc3)cn2)cc1` (racemic), the MIC in assay [1], in assay [2], in assay [3], in assay [4], in assay [5] and in assay [6] was above 64 µg/mL throughout. In addition, in assay [7], the MIC was above 64 µg/mL.

For `O=C(NC(Cn1ccnc1)C(=O)c1ccccc1)c1cnc(-c2cccc(F)c2)nc1` (racemic), the minimal inhibitory concentration (MIC) in assay [1] turned out to be 2 µg/mL (≈ 4.81 µM); in assay [2], 8 µg/mL (≈ 19.3 µM); in assay [3] it was 4 µg/mL (≈ 9.63 µM); in assay [4] it was 32 µg/mL (≈ 77 µM); in assay [5], 16 µg/mL (≈ 38.5 µM); in assay [6] it was 32 µg/mL (≈ 77 µM). The MIC in assay [7] amounted to 32 µg/mL (≈ 77 µM).

`COc1ccc(-c2ncc(C(=O)NC(Cn3ccnc3)C(=O)c3ccccc3)cn2)cc1` (racemic): the MIC in assay [1], in assay [2], in assay [3], in assay [4], in assay [5] and in assay [6] was above 64 µg/mL in each case. Also, the MIC in assay [7] was above 64 µg/mL.

On to `O=C(NC(Cn1ccnc1)C(=O)c1ccccc1)c1cnc(-c2ccccc2)nc1` (racemic), for which the MIC in assay [1] was 4 µg/mL (≈ 10.1 µM); in assay [2] it was 16 µg/mL (≈ 40.3 µM); in assay [3], 8 µg/mL (≈ 20.1 µM); in assay [4] it was above 64 µg/mL; in assay [5], above 64 µg/mL; in assay [6], 32 µg/mL (≈ 80.5 µM). The MIC in assay [7] came to 16 µg/mL (≈ 40.3 µM).

`O=C(NC(Cn1ccnc1)C(=O)c1ccc(Cl)cc1)c1cnc(-c2cccc(F)c2)nc1` (racemic): the minimum inhibitory concentration (MIC) was 1 µg/mL (≈ 2.22 µM) in assay [1]; 32 µg/mL (≈ 71.1 µM) in assay [2]; above 64 µg/mL in assay [3]; above 64 µg/mL in assay [4]; above 64 µg/mL in assay [5]; above 64 µg/mL in assay [6]. Besides, the MIC in assay [7] was above 64 µg/mL.

In the case of `N#Cc1ccc(-c2ncc(C(=O)NC(Cn3ccnc3)C(=O)c3ccccc3)cn2)cc1` (racemic), the MIC is 4 µg/mL (≈ 9.47 µM) in assay [1]; above 64 µg/mL in assay [2]; above 64 µg/mL in assay [3]; above 64 µg/mL in assay [4]; above 64 µg/mL in assay [5]; above 64 µg/mL in assay [6]. Moreover, in assay [7], the minimum inhibitory concentration (MIC) is above 64 µg/mL.

Regarding `O=C(NC(Cn1ccnc1)C(=O)c1ccccc1)c1ccc(-c2cncnc2)cc1` (racemic), the MIC in assay [1], in assay [2], in assay [3], in assay [4], in assay [5] and in assay [6] was above 64 µg/mL each time. For the same compound, in assay [7], the MIC is above 64 µg/mL.

With `O=C(NC(Cn1ccnc1)C(=O)c1ccccc1)c1noc2c1CCc1ccccc1-2` (stereo not given), the MIC in assay [1] is 8 µg/mL (≈ 19.4 µM); in assay [2], 8 µg/mL (≈ 19.4 µM); in assay [3] it was 4 µg/mL (≈ 9.7 µM).

For the compound `O=C(NC(Cn1ccnc1)C(=O)c1ccccc1)c1ccc(-c2cccnc2)cc1` (racemic), the minimal inhibitory concentration (MIC) is 8 µg/mL (≈ 20.2 µM) in assay [1]; 32 µg/mL (≈ 80.7 µM) in assay [2]; above 64 µg/mL in assay [3]; above 64 µg/mL in assay [4]; above 64 µg/mL in assay [5]; above 64 µg/mL in assay [6]. Further, in assay [7], the MIC was above 64 µg/mL.

As for `O=C(NC(Cn1ccnc1)C(=O)c1ccc(Br)cc1)c1cnc(-c2cccc(F)c2)nc1` (racemic), the minimum inhibitory concentration (MIC) is 0.5 µg/mL (≈ 1.01 µM) in assay [1]; 8 µg/mL (≈ 16.2 µM) in assay [2]; 16 µg/mL (≈ 32.4 µM) in assay [3]; above 64 µg/mL in assay [4]; above 64 µg/mL in assay [5]; above 64 µg/mL in assay [6]. In addition, in assay [7], the MIC was above 64 µg/mL.

`CC(C)(C)c1cccc(-c2ncc(C(=O)NC(Cn3ccnc3)C(=O)c3ccccc3)cn2)c1` (racemic): the MIC in assay [1], in assay [2], in assay [3], in assay [4], in assay [5] and in assay [6] was above 64 µg/mL in each case. Besides, the minimal inhibitory concentration (MIC) in assay [7] was above 64 µg/mL.

Turning to `O=C(NC(Cn1ccnc1)C(=O)c1ccccc1)c1cnc(-c2cccc(OC(F)(F)F)c2)nc1` (racemic), the minimal inhibitory concentration (MIC) in assay [1], in assay [2], in assay [3], in assay [4], in assay [5] and in assay [6] was above 64 µg/mL throughout. For the same compound, in assay [7], the MIC is above 64 µg/mL.

As for `O=C(NC(Cn1ccnc1)C(=O)c1ccccc1)c1ccc(-c2ccoc2)cc1` (racemic), the minimum inhibitory concentration (MIC) in assay [1] was 16 µg/mL (≈ 41.5 µM); in assay [2], above 64 µg/mL; in assay [3], above 64 µg/mL; in assay [4] it was above 64 µg/mL; in assay [5] it was above 64 µg/mL; in assay [6], above 64 µg/mL. Besides, the MIC in assay [7] was above 64 µg/mL.

With `O=C(NC(Cn1ccnc1)C(=O)c1ccccc1)c1cc(-c2ccccc2)on1` (racemic), the MIC in assay [1] was 32 µg/mL (≈ 82.8 µM); in assay [2], 64 µg/mL (≈ 166 µM); in assay [3] it was above 64 µg/mL; in assay [4], above 64 µg/mL; in assay [5], above 64 µg/mL; in assay [6] it was above 64 µg/mL. Also, the MIC in assay [7] is above 64 µg/mL.

Regarding `O=C(NC(Cn1ccnc1)C(=O)c1ccc(F)cc1)c1cnc(-c2cccc(F)c2)nc1` (racemic), the minimal inhibitory concentration (MIC) in assay [1] is 16 µg/mL (≈ 36.9 µM); in assay [2] it was above 64 µg/mL; in assay [3] it was above 64 µg/mL; in assay [4], above 64 µg/mL; in assay [5], above 64 µg/mL; in assay [6], above 64 µg/mL. Besides, the MIC in assay [7] is above 64 µg/mL.

For `O=C(NC(Cn1ccnc1)C(=O)c1ccccc1)c1cnc(-c2ccccc2Cl)nc1` (racemic), the MIC in assay [1] was 8 µg/mL (≈ 18.5 µM); in assay [2], 16 µg/mL (≈ 37 µM); in assay [3] it was 4 µg/mL (≈ 9.26 µM); in assay [4], above 64 µg/mL; in assay [5], 32 µg/mL (≈ 74.1 µM); in assay [6] it was above 64 µg/mL. Moreover, in assay [7], the MIC was found to be 16 µg/mL (≈ 37 µM).

The record behind these values is ChEMBL document CHEMBL5376019, “Design, synthesis and evaluation of 2-phenylpyrimidine derivatives as novel antifungal agents targeting CYP51” (RSC Med Chem, 2024).
